The source of these data is paper PMC4265276 (Journal of Veterinary Pharmacology and Therapeutics, 2014).

Holding throughout (assay): Z'-Lyte kinase assay
Format in all cases: biochemical
Holding throughout (details): two replicates

One test addresses p160ROCK protein kinase (Homo sapiens, UniProt Q13464). The method, boiled down: (§1)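 Outsourced commercial profiling of the test compound against a panel of 38 non-JAK kinases, all screened with Z'-Lyte technology at a single concentration. Assay conditions and data analysis were specific to each kinase and set by the service provider. Every test was run in duplicate, and percent inhibition is reported separately for each replicate.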

Test [1] has as its target Mitogen-activated protein kinase kinase kinase kinase 4 (MAP4K4/HGK) (Homo sapiens, UniProt O95819). The method, boiled down:
as §1

The target of test [2] is T1, Aurora-related kinase 1 (ARK1) (Homo sapiens, UniProt O14965).
T1 sequence (O14965 1-403): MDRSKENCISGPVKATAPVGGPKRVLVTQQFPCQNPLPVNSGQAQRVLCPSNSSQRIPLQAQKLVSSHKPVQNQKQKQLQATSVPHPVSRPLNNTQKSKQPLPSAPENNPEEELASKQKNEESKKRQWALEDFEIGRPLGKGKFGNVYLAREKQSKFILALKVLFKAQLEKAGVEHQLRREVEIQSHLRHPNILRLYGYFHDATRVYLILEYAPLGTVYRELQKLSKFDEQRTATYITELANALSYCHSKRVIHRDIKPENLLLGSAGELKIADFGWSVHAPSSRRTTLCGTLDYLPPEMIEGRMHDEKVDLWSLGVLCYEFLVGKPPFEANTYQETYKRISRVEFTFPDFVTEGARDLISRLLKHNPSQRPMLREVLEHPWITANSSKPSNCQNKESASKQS
The method, boiled down:
as §1

Test [3] deals with High affinity nerve growth factor receptor (TRK-A) (Homo sapiens, UniProt P04629). The method, boiled down:
as §1

In test [4] the target is Vascular endothelial growth factor receptor 2 (VEGFR-2/FLK1) (Homo sapiens, UniProt P35968). The procedure, abridged:
as §1

The structures appear in SMILES notation.

High affinity nerve growth factor receptor (TRK-A), sequence (P04629 33-796): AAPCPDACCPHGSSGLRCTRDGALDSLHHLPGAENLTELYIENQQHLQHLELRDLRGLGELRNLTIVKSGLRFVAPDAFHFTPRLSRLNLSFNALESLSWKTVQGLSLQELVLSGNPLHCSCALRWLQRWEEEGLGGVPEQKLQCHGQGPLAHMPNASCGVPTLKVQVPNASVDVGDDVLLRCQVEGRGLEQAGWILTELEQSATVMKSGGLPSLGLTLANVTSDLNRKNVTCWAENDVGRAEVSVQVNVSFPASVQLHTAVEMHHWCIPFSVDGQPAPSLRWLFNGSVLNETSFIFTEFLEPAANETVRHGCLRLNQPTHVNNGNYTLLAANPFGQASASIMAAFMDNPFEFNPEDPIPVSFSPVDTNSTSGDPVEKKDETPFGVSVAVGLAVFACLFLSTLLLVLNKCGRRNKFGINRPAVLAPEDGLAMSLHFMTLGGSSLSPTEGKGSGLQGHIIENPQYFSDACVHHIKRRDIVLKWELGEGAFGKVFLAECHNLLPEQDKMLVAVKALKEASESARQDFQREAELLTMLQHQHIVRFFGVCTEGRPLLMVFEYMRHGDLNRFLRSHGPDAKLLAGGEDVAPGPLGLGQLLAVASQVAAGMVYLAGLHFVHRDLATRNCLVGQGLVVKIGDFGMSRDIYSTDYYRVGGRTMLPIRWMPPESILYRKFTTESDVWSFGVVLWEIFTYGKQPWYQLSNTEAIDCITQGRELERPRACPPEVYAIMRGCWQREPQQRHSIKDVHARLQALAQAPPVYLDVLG
Vascular endothelial growth factor receptor 2 (VEGFR-2/FLK1), sequence (P35968 20-1356): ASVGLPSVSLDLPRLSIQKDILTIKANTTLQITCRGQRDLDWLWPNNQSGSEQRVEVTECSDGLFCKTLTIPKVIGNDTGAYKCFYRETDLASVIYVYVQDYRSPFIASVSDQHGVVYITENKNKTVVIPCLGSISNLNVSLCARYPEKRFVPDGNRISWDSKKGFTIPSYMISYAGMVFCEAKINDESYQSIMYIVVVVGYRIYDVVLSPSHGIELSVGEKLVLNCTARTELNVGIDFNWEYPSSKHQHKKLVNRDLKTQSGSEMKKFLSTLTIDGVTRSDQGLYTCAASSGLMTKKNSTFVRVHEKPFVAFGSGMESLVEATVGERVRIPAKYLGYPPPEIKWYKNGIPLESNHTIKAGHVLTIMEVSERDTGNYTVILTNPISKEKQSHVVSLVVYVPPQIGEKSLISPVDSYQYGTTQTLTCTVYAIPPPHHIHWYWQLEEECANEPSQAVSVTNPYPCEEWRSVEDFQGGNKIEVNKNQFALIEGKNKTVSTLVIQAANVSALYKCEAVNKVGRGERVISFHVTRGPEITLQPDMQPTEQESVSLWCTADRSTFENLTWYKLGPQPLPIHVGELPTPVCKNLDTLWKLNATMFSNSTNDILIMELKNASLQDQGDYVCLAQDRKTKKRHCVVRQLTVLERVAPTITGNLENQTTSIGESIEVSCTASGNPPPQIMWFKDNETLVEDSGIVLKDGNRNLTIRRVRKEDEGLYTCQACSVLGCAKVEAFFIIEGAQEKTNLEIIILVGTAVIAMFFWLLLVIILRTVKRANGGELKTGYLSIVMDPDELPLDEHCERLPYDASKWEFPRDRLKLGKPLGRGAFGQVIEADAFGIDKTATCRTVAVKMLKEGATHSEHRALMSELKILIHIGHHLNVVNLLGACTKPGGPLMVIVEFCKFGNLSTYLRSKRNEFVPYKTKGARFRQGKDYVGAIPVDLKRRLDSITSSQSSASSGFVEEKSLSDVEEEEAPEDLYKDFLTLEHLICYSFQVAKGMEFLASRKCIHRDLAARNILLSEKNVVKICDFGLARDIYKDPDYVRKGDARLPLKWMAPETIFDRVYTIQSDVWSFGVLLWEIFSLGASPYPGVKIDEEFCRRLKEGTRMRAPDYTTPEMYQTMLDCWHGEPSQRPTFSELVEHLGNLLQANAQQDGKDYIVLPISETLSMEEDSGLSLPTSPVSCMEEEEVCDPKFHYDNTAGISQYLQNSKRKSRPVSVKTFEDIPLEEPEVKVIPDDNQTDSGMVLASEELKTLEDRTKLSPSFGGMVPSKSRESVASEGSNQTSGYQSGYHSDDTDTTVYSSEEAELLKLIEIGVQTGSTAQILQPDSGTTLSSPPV
p160ROCK protein kinase, sequence (Q13464 2-1354): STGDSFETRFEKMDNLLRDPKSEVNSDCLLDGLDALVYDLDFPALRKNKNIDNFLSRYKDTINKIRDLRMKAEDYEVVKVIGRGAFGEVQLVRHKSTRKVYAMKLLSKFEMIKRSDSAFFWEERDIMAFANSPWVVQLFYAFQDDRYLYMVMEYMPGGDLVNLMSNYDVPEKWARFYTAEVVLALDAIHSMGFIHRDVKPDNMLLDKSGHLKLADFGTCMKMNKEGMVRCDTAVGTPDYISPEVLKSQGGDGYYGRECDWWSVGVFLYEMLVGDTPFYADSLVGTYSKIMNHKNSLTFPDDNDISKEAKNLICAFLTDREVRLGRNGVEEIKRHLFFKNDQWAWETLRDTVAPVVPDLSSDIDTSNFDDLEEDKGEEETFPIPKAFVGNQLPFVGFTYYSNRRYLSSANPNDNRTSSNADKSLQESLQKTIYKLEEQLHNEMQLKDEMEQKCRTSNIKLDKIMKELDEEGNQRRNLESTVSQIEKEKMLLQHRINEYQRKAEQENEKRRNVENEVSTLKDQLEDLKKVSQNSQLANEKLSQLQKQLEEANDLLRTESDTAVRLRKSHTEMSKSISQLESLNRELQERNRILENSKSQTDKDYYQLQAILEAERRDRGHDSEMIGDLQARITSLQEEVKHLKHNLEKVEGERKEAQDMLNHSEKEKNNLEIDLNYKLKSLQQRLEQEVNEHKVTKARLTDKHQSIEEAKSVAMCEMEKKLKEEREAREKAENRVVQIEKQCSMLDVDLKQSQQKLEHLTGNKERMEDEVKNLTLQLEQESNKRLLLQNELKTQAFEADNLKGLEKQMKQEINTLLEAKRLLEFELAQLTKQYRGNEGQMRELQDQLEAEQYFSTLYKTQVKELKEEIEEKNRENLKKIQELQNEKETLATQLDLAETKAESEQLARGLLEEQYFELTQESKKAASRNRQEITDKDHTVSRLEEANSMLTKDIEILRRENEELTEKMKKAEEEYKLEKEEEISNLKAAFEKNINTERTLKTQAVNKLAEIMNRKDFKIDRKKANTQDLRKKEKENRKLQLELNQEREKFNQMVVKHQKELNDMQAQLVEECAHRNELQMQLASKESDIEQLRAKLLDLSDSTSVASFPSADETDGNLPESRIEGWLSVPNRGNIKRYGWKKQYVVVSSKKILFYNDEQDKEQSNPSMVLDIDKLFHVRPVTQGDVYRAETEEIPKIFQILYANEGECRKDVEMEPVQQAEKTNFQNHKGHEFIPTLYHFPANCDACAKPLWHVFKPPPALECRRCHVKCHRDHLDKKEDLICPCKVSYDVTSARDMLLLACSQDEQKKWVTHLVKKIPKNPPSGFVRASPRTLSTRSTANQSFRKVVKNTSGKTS
Mitogen-activated protein kinase kinase kinase kinase 4 (MAP4K4/HGK), sequence (O95819 2-1239): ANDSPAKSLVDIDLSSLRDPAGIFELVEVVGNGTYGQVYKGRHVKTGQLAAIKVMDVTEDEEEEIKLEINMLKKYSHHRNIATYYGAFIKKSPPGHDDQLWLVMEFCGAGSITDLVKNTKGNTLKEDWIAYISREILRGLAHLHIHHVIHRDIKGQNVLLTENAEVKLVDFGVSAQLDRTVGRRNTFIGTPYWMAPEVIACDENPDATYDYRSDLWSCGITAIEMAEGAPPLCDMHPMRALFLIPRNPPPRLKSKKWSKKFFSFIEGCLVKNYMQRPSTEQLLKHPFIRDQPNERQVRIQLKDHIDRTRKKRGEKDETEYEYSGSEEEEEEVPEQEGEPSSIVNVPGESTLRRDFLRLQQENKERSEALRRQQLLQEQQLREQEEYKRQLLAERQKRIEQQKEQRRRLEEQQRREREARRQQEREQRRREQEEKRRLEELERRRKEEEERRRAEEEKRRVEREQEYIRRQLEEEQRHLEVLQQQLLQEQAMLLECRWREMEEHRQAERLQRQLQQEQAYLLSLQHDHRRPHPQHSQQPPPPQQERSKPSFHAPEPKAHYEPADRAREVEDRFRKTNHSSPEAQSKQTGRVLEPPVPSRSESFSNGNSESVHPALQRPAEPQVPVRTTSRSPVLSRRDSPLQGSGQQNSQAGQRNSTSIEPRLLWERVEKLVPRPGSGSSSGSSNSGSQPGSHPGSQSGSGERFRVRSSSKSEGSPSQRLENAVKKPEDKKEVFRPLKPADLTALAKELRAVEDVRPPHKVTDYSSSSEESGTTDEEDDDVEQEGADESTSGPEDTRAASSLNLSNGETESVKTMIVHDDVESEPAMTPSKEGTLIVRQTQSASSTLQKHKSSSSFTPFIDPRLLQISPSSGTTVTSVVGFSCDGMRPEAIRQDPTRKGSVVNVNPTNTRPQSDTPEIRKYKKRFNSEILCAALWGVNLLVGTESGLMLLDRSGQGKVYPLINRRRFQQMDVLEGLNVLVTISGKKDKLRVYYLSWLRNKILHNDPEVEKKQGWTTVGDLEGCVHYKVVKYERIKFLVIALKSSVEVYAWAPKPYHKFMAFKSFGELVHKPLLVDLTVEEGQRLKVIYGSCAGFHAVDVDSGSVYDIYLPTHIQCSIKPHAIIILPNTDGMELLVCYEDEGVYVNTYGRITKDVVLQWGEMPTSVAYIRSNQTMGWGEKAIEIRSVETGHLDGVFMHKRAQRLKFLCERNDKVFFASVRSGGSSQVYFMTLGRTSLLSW

Consider `CNS(=O)(=O)C[C@H]1CC[C@H](N(C)c2ncnc3[nH]ccc23)CC1` [oclacitinib], for which the “Percent inhibition at 1000 nM oclacitinib (1st replicate)” value on p160ROCK protein kinase is reported as 34; 32%; in test [1], 42; 34%; in test [2], 40; 40%; in test [3], 32; 31%; in test [4], 41; 37%.
